According to ChEMBL document CHEMBL4311940, “Design, Synthesis, and Biological Evaluation of 4-Methyl Quinazoline Derivatives as Anticancer Agents Simultaneously Targeting Phosphoinositide 3-Kinases and Histone Deacetylases” (J Med Chem, 2019):

Legend:
[1] = test system: HCT-116; assay: Induction of apoptosis in human HCT116 cells assessed as early apoptotic cells at 100 nM after 48 hrs by Annexin V-FITC/propidium iodide staining-based flow cytometric analysis (reference value: 1.33%); assay type: functional
[2] = test system: HCT-116; assay: Induction of apoptosis in human HCT116 cells assessed as necrotic cells at 100 nM after 48 hrs by Annexin V-FITC/propidium iodide staining-based flow cytometric analysis (reference value: 5.23%); assay type: functional
[3] = test system: HCT-116; assay: Induction of apoptosis in human HCT116 cells assessed as late apoptotic cells at 500 nM after 48 hrs by Annexin V-FITC/propidium iodide staining-based flow cytometric analysis (reference value: 3.87%); assay type: functional
[4] = test system: HCT-116; assay: Induction of apoptosis in human HCT116 cells assessed as late apoptotic cells at 100 nM after 48 hrs by Annexin V-FITC/propidium iodide staining-based flow cytometric analysis (reference value: 3.87%); assay type: functional
[5] = Mutagenicity in Salmonella typhimurium TA97 at 5 to 500 ug/plate in presence of s9 mix by Ames test; assay type: toxicity, subcellular; settings: salmonella enterica subsp. enterica serovar typhimurium
How it was run: (§1)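 Plate incorporation method at 5, 50 and 500 μg/plate, with and without S9 activation. At least three plates per dose, incubated 72 h at 37 °C, revertants counted. Mean revertants compared with vehicle and positive controls.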

[6] = test system: HCT-116; assay: Induction of apoptosis in human HCT116 cells after 48 hrs by Annexin V-FITC/propidium iodide staining-based flow cytometric analysis; assay type: functional, cell-based
[7] = test system: SW1990; assay: Antiproliferative activity against human SW1990 cells after 96 hrs by MTT assay; assay type: functional, cell-based; settings: SW1990, 96 h
[8] = test system: HCT-116; assay: Induction of apoptosis in human HCT116 cells assessed as early apoptotic cells at 20 nM after 48 hrs by Annexin V-FITC/propidium iodide staining-based flow cytometric analysis (reference value: 1.33%); assay type: functional
[9] = Mutagenicity in Salmonella typhimurium TA102 at 5 to 500 ug/plate in absence of s9 mix by Ames test; assay type: toxicity; settings: salmonella enterica subsp. enterica serovar typhimurium; how it was run: as §1
[10] = test system: HCT-8; assay: Antiproliferative activity against human HCT8 cells after 96 hrs by MTT assay; assay type: functional, cell-based; settings: HCT-8, 96 h
[11] = AUC (0 to infinity) in ICR mouse at 3 mg/kg, iv measured after 0.033 to 24 hrs by LC/MS/MS analysis; assay type: ADME, organism-based; set-up: dose 3 mg/kg, time infinity, route intravenous; settings: in vivo
How it was run: (§2)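 ICR mice; iv 3 mg/kg in 10% DMSO/saline (3 mice/group), blood at 0.033, 0.083, 0.25, 0.5, 1, 2, 4, 8, 12, 24 h; po 30 mg/kg as 0.5% cmc/0.3% Tween 80 suspension (5 mice/group), blood at 0.083–24 h. Plasma extracted with acetonitrile, LC/MS/MS; parameters by noncompartmental analysis.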

[12] = target: Histone deacetylase 11 (Homo sapiens, UniProt Q96DB2); assay: Inhibition of recombinant human full length HDAC11 expressed in baculovirus infected Sf9 insect cells using Ac-peptide as substrate preincubated for 15 mins followed by substrate addition and measured after 1 hr
Sequence of Histone deacetylase 11 (Q96DB2 whole entry, canonical isoform): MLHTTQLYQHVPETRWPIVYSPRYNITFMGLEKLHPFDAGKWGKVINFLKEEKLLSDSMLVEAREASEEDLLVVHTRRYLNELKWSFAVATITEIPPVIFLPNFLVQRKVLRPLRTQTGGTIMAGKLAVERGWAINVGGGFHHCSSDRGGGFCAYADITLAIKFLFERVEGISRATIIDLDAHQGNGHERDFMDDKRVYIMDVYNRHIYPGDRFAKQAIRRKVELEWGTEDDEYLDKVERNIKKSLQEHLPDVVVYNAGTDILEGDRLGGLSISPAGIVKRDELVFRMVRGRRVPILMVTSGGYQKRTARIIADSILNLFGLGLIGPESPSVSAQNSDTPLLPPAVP
How it was run: (§3)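 Recombinant HDAC isoforms mixed with serially diluted compound in assay buffer for 15 min at room temperature. Ac-peptide substrate then added and incubated 1 h at room temperature. Signal read on a plate reader; IC50 by curve fitting.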

[13] = test system: HepG2; assay: Antiproliferative activity against human HepG2 cells after 96 hrs by MTT assay; assay type: functional, cell-based; settings: HepG2, 96 h
[14] = test system: Capan-2; assay: Antiproliferative activity against human Capan2 cells after 96 hrs by MTT assay; assay type: functional, cell-based; settings: Capan-2, 96 h
[15] = test system: K562; assay: Antiproliferative activity against human K562 cells after 96 hrs by MTT assay; assay type: functional, cell-based; settings: K562, 96 h
[16] = test system: DU-145; assay: Antiproliferative activity against human DU145 cells after 96 hrs by MTT assay; assay type: functional, cell-based; settings: DU-145, 96 h
[17] = Mutagenicity in Salmonella typhimurium TA100 at 5 to 500 ug/plate in absence of s9 mix by Ames test; assay type: toxicity; settings: salmonella enterica subsp. enterica serovar typhimurium; how it was run: as §1
[18] = Tmax in ICR mouse at 30 mg/kg, po measured after 0.083 to 24 hrs by LC/MS/MS analysis; assay type: ADME, organism-based; settings: in vivo
How it was run: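 Male-unspecified ICR mice, 3 per group iv (3 mg/kg in 10% DMSO/saline) and 5 per group po (30 mg/kg in 0.5% cmc/0.3% Tween 80). Blood sampled 0.033 (iv) or 0.083 (po) to 24 h. Plasma extracted with acetonitrile, analysed by LC/MS/MS; noncompartmental analysis.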

[19] = AUC (0 to t) in ICR mouse at 30 mg/kg, po measured after 0.083 to 24 hrs by LC/MS/MS analysis; assay type: ADME, organism-based; set-up: time upper 24 hr, dose 30 mg/kg, time lower 0.083 hr, route oral; settings: in vivo; how it was run: as §2
[20] = test system: NCI-H1299; assay: Antiproliferative activity against human NCI-H1299 cells after 96 hrs by MTT assay; assay type: functional, cell-based; settings: NCI-H1299, 96 h
[21] = target: Histone deacetylase 8 (Homo sapiens, UniProt Q9BY41); assay: Inhibition of recombinant human full length C-terminal His-tagged HDAC8 expressed in baculovirus infected Sf9 insect cells using Ac-peptide as substrate preincubated for 15 mins followed by substrate addition and measured after 1 hr; how it was run: as §3
Sequence of Histone deacetylase 8 (Q9BY41 whole entry): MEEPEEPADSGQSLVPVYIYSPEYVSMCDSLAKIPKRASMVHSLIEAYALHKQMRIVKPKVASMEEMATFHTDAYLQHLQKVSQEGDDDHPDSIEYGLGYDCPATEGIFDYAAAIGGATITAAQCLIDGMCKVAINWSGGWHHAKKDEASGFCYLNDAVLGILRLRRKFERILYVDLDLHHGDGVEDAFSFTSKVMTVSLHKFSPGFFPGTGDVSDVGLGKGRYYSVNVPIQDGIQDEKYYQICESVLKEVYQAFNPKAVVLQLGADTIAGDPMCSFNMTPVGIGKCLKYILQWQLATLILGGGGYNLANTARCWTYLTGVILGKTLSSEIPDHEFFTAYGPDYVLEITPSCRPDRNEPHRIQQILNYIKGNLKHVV

[22] = target: Voltage-gated inwardly rectifying potassium channel KCNH2 (Homo sapiens, UniProt Q12809); assay: Inhibition of human ERG stably expressed in CHO cells by whole cell patch clamp method; assay type: cell-based
Sequence of Voltage-gated inwardly rectifying potassium channel KCNH2 (Q12809 whole entry): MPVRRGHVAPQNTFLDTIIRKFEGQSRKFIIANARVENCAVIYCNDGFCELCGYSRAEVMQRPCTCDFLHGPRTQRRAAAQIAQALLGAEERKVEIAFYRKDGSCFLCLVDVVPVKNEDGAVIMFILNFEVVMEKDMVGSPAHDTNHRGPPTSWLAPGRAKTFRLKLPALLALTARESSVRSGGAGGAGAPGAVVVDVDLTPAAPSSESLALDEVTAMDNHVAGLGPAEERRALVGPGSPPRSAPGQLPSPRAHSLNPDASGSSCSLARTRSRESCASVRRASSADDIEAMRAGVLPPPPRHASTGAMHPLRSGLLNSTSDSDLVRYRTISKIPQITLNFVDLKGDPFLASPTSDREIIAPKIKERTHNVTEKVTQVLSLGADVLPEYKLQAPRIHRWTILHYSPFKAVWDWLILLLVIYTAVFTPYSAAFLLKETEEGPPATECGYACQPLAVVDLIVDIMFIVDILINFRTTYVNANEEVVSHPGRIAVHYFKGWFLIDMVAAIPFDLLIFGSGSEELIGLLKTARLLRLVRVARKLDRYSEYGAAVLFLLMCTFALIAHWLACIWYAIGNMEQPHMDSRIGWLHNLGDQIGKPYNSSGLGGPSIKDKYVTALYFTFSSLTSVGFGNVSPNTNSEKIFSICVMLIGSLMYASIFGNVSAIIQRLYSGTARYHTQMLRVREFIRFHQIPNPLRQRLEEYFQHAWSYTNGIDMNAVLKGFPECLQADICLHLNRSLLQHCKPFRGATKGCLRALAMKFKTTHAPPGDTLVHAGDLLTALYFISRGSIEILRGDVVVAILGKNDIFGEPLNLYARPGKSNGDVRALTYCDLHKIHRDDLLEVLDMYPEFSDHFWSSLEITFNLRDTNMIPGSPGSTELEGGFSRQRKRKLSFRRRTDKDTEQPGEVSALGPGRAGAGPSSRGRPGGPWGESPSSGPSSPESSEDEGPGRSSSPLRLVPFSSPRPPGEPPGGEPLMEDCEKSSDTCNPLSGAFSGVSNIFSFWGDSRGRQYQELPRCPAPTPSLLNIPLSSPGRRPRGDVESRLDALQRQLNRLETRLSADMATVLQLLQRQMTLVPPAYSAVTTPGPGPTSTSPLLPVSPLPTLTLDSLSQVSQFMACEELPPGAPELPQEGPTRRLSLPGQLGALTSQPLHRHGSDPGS
How it was run: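 CHO cells stably expressing hERG, grown in F-12 (Ham)/GlutaMAX with 10% FBS, penicillin G, blasticidin S and hygromycin B. Expression induced with 1 μg/mL doxycycline, cells cultured 24 h, then recorded by whole-cell patch clamp.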

[23] = test system: HCT-116; assay: Induction of apoptosis in human HCT116 cells assessed as live cells at 100 nM after 48 hrs by Annexin V-FITC/propidium iodide staining-based flow cytometric analysis (reference value: 89.6%); assay type: functional
[24] = Toxicity in ip dosed ICR mouse assessed as maximum tolerated dose; assay type: organism-based; settings: in vivo
How it was run: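 Male ICR mice, 6−8 weeks old, given one dose; vehicle 0.5% cmc with Tween 80 for oral dosing, saline for intraperitoneal dosing. Clinical signs observed and body weights recorded for 7 consecutive days after dosing to set the maximum tolerated dose.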

[25] = Mutagenicity in Salmonella typhimurium TA102 at 5 to 500 ug/plate in presence of s9 mix by Ames test; assay type: toxicity, subcellular; settings: salmonella enterica subsp. enterica serovar typhimurium; how it was run: as §1
[26] = Clearance in ICR mouse at 3 mg/kg, iv measured after 0.033 to 24 hrs by LC/MS/MS analysis; assay type: ADME, organism-based; settings: in vivo; how it was run: as §2
[27] = Cmax in ICR mouse at 3 mg/kg, iv measured after 0.033 to 24 hrs by LC/MS/MS analysis; assay type: ADME, organism-based; set-up: dose 3 mg/kg, route intravenous; settings: in vivo; how it was run: as §2
[28] = target: Histone deacetylase 2 (Homo sapiens, UniProt Q92769); assay: Inhibition of recombinant human full length HDAC2 expressed in baculovirus infected Sf9 insect cells using Ac-peptide as substrate preincubated for 15 mins followed by substrate addition and measured after 1 hr; how it was run: as §3
Sequence of Histone deacetylase 2 (Q92769 whole entry, canonical isoform): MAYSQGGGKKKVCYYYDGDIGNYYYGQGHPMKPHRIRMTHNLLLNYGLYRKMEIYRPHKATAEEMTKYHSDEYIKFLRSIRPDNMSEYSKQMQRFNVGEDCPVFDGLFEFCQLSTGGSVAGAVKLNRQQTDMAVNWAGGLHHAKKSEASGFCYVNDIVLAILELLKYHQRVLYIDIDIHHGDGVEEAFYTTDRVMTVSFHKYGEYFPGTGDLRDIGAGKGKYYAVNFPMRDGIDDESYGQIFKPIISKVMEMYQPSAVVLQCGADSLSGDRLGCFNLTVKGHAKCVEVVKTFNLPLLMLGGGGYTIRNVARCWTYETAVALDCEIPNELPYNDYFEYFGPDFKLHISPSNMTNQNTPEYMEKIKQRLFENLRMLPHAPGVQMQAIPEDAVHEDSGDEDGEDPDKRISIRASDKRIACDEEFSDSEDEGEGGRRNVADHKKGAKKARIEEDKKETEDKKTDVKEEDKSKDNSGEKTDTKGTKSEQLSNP

[29] = target: Phosphatidylinositol 4,5-bisphosphate 3-kinase catalytic subunit beta isoform (Homo sapiens, UniProt P42338); assay: Inhibition of recombinant human PIK3CB using PIP2 as substrate incubated for 1 hr by ADP-glo assay
Sequence of Phosphatidylinositol 4,5-bisphosphate 3-kinase catalytic subunit beta isoform (P42338 whole entry, canonical isoform): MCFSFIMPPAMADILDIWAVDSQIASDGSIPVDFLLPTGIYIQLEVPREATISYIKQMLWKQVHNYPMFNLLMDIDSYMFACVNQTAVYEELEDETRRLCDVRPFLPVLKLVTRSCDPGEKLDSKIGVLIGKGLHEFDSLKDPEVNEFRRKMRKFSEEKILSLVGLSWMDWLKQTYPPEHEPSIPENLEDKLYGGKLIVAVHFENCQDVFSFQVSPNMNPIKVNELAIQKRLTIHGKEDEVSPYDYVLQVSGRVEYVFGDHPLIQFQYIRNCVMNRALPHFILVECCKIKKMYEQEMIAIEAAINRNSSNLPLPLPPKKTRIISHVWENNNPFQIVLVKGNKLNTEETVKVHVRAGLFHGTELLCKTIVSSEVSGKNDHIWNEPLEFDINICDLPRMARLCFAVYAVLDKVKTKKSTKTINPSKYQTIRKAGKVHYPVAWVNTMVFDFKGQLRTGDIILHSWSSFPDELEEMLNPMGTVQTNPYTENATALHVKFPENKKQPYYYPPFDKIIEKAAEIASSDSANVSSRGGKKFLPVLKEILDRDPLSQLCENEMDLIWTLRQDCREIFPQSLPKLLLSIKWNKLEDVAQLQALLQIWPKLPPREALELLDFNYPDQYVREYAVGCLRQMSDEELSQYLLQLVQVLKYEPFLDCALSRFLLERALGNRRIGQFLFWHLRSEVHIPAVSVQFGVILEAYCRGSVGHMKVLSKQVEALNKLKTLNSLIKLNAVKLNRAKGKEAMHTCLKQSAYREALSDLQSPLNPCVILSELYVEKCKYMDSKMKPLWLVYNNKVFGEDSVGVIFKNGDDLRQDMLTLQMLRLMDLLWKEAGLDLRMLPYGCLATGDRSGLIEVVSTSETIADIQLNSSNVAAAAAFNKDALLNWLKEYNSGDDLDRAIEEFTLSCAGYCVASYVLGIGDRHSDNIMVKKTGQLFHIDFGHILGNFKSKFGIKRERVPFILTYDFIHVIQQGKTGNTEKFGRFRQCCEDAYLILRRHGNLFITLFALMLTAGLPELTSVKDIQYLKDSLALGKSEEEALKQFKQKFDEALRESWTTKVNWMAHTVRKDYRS
How it was run: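 Recombinant PI3Kβ, -γ or -δ, serially diluted compound, PIP2 substrate and ATP combined in kinase buffer. Incubated 1 h at room temperature in the dark, then stopped with ADP-Glo reagent. Luminescence read after kinase detection reagent; IC50 by curve fitting.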

[30] = test system: U-87 MG; assay: Antiproliferative activity against human U87 cells after 96 hrs by MTT assay; assay type: functional, cell-based, U-87MG ATCC

Structure (SMILES) | Activity [1] [%] | Activity [2] [%] | Activity [3] [%] | Activity [4] [%] | Activity [5] | Activity [6] | IC50 [7] [nM] | Activity [8] [%] | Activity [9] | IC50 [10] [nM] | IC50 [12] [nM] | IC50 [13] [nM] | IC50 [14] [nM] | IC50 [15] [nM] | IC50 [16] [nM] | Activity [17] | Tmax [18] [h] | AUC(0-t) [19] [ng·h/mL] | IC50 [20] [nM] | IC50 [21] [nM] | also measured
COc1ncc(-c2cc(OCCCCCCC(=O)NO)c3ncnc(C)c3c2)cc1F | 6.56 | 4.64 | 10.3 | 7.97 | Non-Toxic | Dose-dependent effect | 900 | 1.83 | Non-Toxic | 320 | > 1000 | 1100 | 430 | 6800 | 540 | Non-Toxic | 0.3 | 230 | 1000 | 18 | AUC(0-inf) ([11]; ICR): 558 ng·h/mL; IC50 [22]: > 30000 nM; Activity [23]: 80.8%; MTD [24]: > 100 mg/kg; Activity [25]: Non-Toxic; clearance [26]: 90 mL/min/kg; Cmax [27]: 3050 ng/mL; IC50 [28]: 3 nM; IC50 [29]: 101 nM; IC50 [30]: 3200 nM
COc1ccc(-c2cc(OCCN(C)c3ncc(C(=O)NO)cn3)c3ncnc(C)c3c2)cn1 | 16.8 | 2.99 | 24.4 | 9.92 | Non-Toxic | Dose-dependent effect | 230 | 4.53 | Non-Toxic | 59 | > 1000 | 76 | 270 | 1200 | 66 | Non-Toxic | 1.8 | 23.1 | 180 | 12 | AUC [11]: 143 ng·h/mL; IC50 [22]: > 30000 nM; Activity [23]: 70.2%; MTD [24]: > 100 mg/kg; Activity [25]: Non-Toxic; clearance [26]: 352 mL/min/kg; Cmax [27]: 417 ng/mL; IC50 [28]: 3.4 nM; IC50 [29]: 279 nM; IC50 [30]: 340 nM
